From ChEMBL document CHEMBL4177761, “Highlights of the Structure-Activity Relationships of Benzimidazole Linked Pyrrolidines Leading to the Discovery of the Hepatitis C Virus NS5A Inhibitor Pibrentasvir (ABT-530)” (J Med Chem, 2018)
Changes are numbered by the printed parent chain. Converted amounts (≈) assume the structure as drawn.

Legend:
[1] = Solubility of the compound by CLND method; format: physicochemical
[2] = Intrinsic clearance in rat microsomes; format: ADME, Microsome
[3] = Lipophilicity, log D of the compound by HPLC method; format: physicochemical
[4] = Intrinsic clearance in human microsomes; format: ADME, Microsome
[5] = molecular target: T1, Nonstructural protein 5A (Hepatitis C virus) (UniProt Q5L478); test: Inhibition of NS5A M28T mutant in HuH7 cell infected HCV genotype 1a H77 assessed as decrease in viral replication after 4 days by luciferase reporter gene assay relative to wild type protein; conditions: Hepatitis C virus (isolate H77)
T1 sequence (whole entry): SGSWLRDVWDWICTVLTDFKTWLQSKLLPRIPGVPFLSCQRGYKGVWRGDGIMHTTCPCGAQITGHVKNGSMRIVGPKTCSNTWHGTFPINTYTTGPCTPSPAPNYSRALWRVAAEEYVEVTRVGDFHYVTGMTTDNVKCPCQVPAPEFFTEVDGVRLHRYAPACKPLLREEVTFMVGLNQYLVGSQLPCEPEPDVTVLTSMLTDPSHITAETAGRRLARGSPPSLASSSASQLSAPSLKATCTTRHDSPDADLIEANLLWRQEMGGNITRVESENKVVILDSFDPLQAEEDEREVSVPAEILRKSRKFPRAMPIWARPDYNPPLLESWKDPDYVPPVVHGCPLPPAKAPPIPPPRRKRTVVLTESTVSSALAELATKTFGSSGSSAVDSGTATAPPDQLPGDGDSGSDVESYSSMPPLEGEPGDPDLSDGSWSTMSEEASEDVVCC
How it was run: (§1)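 Stable subgenomic luciferase replicons in Huh-7 cells: genotype 1a-H77 carrying NS5A substitutions M28T, Q30E, Q30R, Y93C, Y93H or Y93N, tested alongside the wild-type replicon. Cells are incubated 4 days with compound in DMEM with 5% FBS. Luciferase read-out, EC50 by 4-parameter logistic fit, and fold change versus wild type.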

[6] = molecular target: T1, Nonstructural protein 5A (Hepatitis C virus); test: Inhibition of NS5A Q30R mutant in HuH7 cell infected HCV genotype 1a H77 assessed as decrease in viral replication after 4 days by luciferase reporter gene assay relative to wild type protein; conditions: Hepatitis C virus (isolate H77); how it was run: as §1
[7] = test system: T2, Nonstructural protein 5A (Hepatitis C virus), Q5L478 [Y93H]; test: Inhibition of NS5A Y93H mutant in HuH7 cell infected HCV genotype 1b Con1 assessed as decrease in viral replication after 4 days by luciferase reporter gene assay relative to wild type protein; conditions: Hepatitis C virus (isolate Con1)
T2 sequence (whole entry): T1 sequence (whole entry) with Y93H
How it was run: as §1, with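 “1b-Con1” for “1a-H77”, “NS5A” for “NS5A substitutions M28T, Q30E, Q30R, Y93C,”, “from a” for “by”, “expressed as” for “and”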

[8] = test system: T3, Nonstructural protein 5A (Hepatitis C virus), Q5L478 [Y93N]; test: Inhibition of NS5A Y93N mutant in HuH7 cell infected HCV genotype 1a H77 assessed as decrease in viral replication after 4 days by luciferase reporter gene assay relative to wild type protein; conditions: Hepatitis C virus (isolate H77); how it was run: as §1
T3 sequence (whole entry): T1 sequence (whole entry) with Y93N

[9] = molecular target: T1, Nonstructural protein 5A (Hepatitis C virus); test: Inhibition of NS5A Q30E mutant in HuH7 cell infected HCV genotype 1a H77 assessed as decrease in viral replication after 4 days by luciferase reporter gene assay relative to wild type protein; conditions: Hepatitis C virus (isolate H77); how it was run: as §1
[10] = test system: T4, Nonstructural protein 5A (Hepatitis C virus), Q5L478 [Y93C]; test: Inhibition of NS5A Y93C mutant in HuH7 cell infected HCV genotype 1a H77 assessed as decrease in viral replication after 4 days by luciferase reporter gene assay relative to wild type protein; conditions: Hepatitis C virus (isolate H77); how it was run: as §1
T4 sequence (whole entry): T1 sequence (whole entry) with Y93C

[11] = test system: T2, Nonstructural protein 5A (Hepatitis C virus), Q5L478 [Y93H]; test: Inhibition of NS5A Y93H mutant in HuH7 cell infected HCV genotype 1a H77 assessed as decrease in viral replication after 4 days by luciferase reporter gene assay relative to wild type protein; conditions: Hepatitis C virus (isolate H77); how it was run: as §1
[12] = AUC (0 to infinity) in mouse at 3 mg/kg, po by LC-MS method; format: ADME, organism-based; design: dose 3 mg/kg, route oral, time infinity; conditions: in vivo
How it was run: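 Single dose, 3 mg/kg, in mouse or rat. IV vehicle: DMSO:Tween 80:PEG-400:D5W 2:5:20:73 (v/v). PO vehicle: Phosol 53 MCT:PEG-400:Poloxamer 124:Cremophor RH40 40:20:20:20 (w/w). Acetonitrile protein precipitation, then LC-MS/MS in negative-ion MRM against an internal standard; LOQ ~20 ng/mL.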

[13] = test system: T3, Nonstructural protein 5A (Hepatitis C virus), Q5L478 [Y93N]; test: Inhibition of NS5A Y93N mutant in HuH7 cell infected HCV genotype 1b Con1 assessed as decrease in viral replication after 4 days by luciferase reporter gene assay relative to wild type protein; conditions: Hepatitis C virus (isolate Con1)
How it was run: as §1, with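 “1b-Con1” for “1a-H77”, “NS5A” for “NS5A substitutions M28T, Q30E, Q30R, Y93C,”, “from a” for “by”, “expressed as” for “and”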

SMILES | solubility kinetic [1] | CLint scaled [2] | logD [3] | CLint scaled [4] | fold change (FC) [5] | fold change (FC) [6] | fold change (FC) [7] | fold change (FC) [8] | fold change (FC) [9] | fold change (FC) [10] | fold change (FC) [11] | AUC(0-inf) [12] | fold change (FC) [13]
COC(=O)N[C@H](C(=O)N1CCC[C@H]1c1nc2ccc([C@H]3CC[C@H](c4ccc5nc([C@@H]6CCCN6C(=O)[C@@H](NC(=O)OC)C(C)C)[nH]c5c4)N3c3ccc(N4CCC(c5ccccc5)CC4)cc3)cc2[nH]1)C(C)C | 0.82 µM (≈ 0.813 µg/mL) | 2.8 L/h/kg | 5.4 | < 1.5 L/h/kg | – | – | – | – | – | – | – | – | –
COC(=O)N[C@H](C(=O)N1CCC[C@H]1c1nc2cc([C@H]3CC[C@H](c4ccc5[nH]c([C@@H]6CCCN6C(=O)[C@@H](NC(=O)OC)C(C)C)nc5c4)N3c3cc(F)c(N4CCCCC4)c(F)c3)ccc2[nH]1)C(C)C | 0.7 µM (≈ 0.666 µg/mL) | 11.2 L/h/kg | – | 10.5 L/h/kg | 5 | 13 | 1 | 510 | 134 | 9 | 241 | 1.79 µg·h/mL | –
COC(=O)N[C@H](C(=O)N1CCC[C@H]1c1nc2cc([C@H]3CC[C@H](c4ccc5[nH]c([C@@H]6CCCN6C(=O)[C@@H](NC(=O)OC)C(C)C)nc5c4)N3c3cc(F)c(N4CCC(c5ccccc5)CC4)c(F)c3)ccc2[nH]1)C(C)C | 1.1 µM (≈ 1.13 µg/mL) | 3.2 L/h/kg | – | < 1.5 L/h/kg | – | – | – | – | – | – | – | 6.83 µg·h/mL | –
COC(=O)N[C@H](C(=O)N1CCC[C@H]1c1nc2cc(F)c([C@H]3CC[C@H](c4cc5[nH]c([C@@H]6CCCN6C(=O)[C@@H](NC(=O)OC)C6CCOCC6)nc5cc4F)N3c3cc(F)c(N4CCC(c5ccccc5)CC4)c(F)c3)cc2[nH]1)C1CCOCC1 | – | – | – | – | – | – | – | 2 | 1 | – | 3 | – | –
COC(=O)N[C@H](C(=O)N1CCC[C@H]1c1nc2cc(F)c([C@H]3CC[C@H](c4cc5[nH]c([C@@H]6CCCN6C(=O)[C@@H](NC(=O)OC)C6CCOCC6)nc5cc4F)N3c3cc(F)c(N4CCC(c5ccc(F)cc5)CC4)c(F)c3)cc2[nH]1)C1CCOCC1 | – | – | – | – | – | – | – | 2 | 1 | – | 2 | – | –
COC(=O)N[C@H](C(=O)N1CCC[C@H]1c1nc2ccc([C@H]3CC[C@H](c4ccc5nc([C@@H]6CCCN6C(=O)[C@@H](NC(=O)OC)C(C)C)[nH]c5c4)N3c3ccc(Cl)cc3)cc2[nH]1)C(C)C | – | – | – | – | 28 | 44 | 1 | 1160 | 83 | 22 | 670 | – | –
COC(=O)N[C@H](C(=O)N1CCC[C@H]1c1nc2cc(F)c([C@H]3CC[C@H](c4cc5[nH]c([C@@H]6CCCN6C(=O)[C@@H](NC(=O)OC)[C@@H](C)OC)nc5cc4F)N3c3cc(F)c(N4CCC(c5ccccc5)CC4)c(F)c3)cc2[nH]1)[C@@H](C)OC | – | – | – | – | 1 | 1 | 1 | 5 | 2 | 1 | 6 | – | 0.3
COC(=O)N[C@H](C(=O)N1CCC[C@H]1c1nc2cc([C@H]3CC[C@H](c4ccc5[nH]c([C@@H]6CCCN6C(=O)[C@@H](NC(=O)OC)C(C)C)nc5c4)N3c3cc(F)c(N4CCC(c5ccc(F)cc5)CC4)c(F)c3)ccc2[nH]1)C(C)C | 0.9 µM (≈ 0.941 µg/mL) | 3.2 L/h/kg | 5.8 | < 1.5 L/h/kg | – | – | – | – | – | – | – | 4.59 µg·h/mL | –
COC(=O)N[C@H](C(=O)N1CCC[C@H]1c1nc2ccc([C@H]3CC[C@H](c4ccc5nc([C@@H]6CCCN6C(=O)[C@@H](NC(=O)OC)C(C)C)[nH]c5c4)N3c3cc(F)c(N4CCC(c5ccccc5)CC4)c(F)c3)cc2[nH]1)C(C)C | – | – | – | – | 3 | 7 | 1 | 145 | 69 | 6 | 72 | – | 1
COC(=O)N[C@H](C(=O)N1CCC[C@H]1c1nc2ccc([C@H]3CC[C@H](c4ccc5nc([C@@H]6CCCN6C(=O)[C@@H](NC(=O)OC)C(C)C)[nH]c5c4)N3c3ccc(-c4ccccc4)cc3)cc2[nH]1)C(C)C | – | – | – | – | – | 10 | 1 | 827 | 47 | 24 | 329 | – | 1
COC(=O)N[C@H](C(=O)N1CCC[C@H]1c1nc2ccc([C@H]3CC[C@H](c4ccc5nc([C@@H]6CCCN6C(=O)[C@@H](NC(=O)OC)C(C)C)[nH]c5c4)N3c3ccc(C4CCCCC4)cc3)cc2[nH]1)C(C)C | – | – | – | – | > 17 | > 30 | 1 | – | > 90 | > 30 | > 577 | – | –
COC(=O)N[C@H](C(=O)N1CCC[C@H]1c1nc2ccc([C@H]3CC[C@H](c4ccc5nc([C@@H]6CCCN6C(=O)[C@@H](NC(=O)OC)C(C)C)[nH]c5c4)N3c3cc(F)c(N4CCC(c5ccc(F)cc5)CC4)c(F)c3)cc2[nH]1)C(C)C | – | – | – | – | 2 | 3 | 2 | 25 | 20 | 3 | 20 | – | –
COC(=O)N[C@H](C(=O)N1CCC[C@H]1c1nc2cc(F)c([C@H]3CC[C@H](c4cc5[nH]c([C@@H]6CCCN6C(=O)[C@@H](NC(=O)OC)C(C)C)nc5cc4F)N3c3cc(F)c(N4CCC(c5ccccc5)CC4)c(F)c3)cc2[nH]1)C(C)C | – | – | – | – | 1 | 2 | 1 | 50 | 12 | 6 | 49 | – | 1
